High-throughput results as filed in PubChem BioAssay.
Shown are actives, neighbours in structure and some others; about 2% of the full set was active somewhere.
PPC-1+TRAIL kill = compounds killing PPC-1 cancer cells with TRAIL present, primary screen, TRAIL potentiator project, ATPLite luminescence, uHTS; 0.41% of 220,000 active; PPC-1 cells + TRAIL, ATPLite viability luminescence; cell killing (% activity), % at 4 µM or 5 µM;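 active = cell killing above 50% in the first pass at 4 µM, then a duplicate retest at 5 µM averaging 50% or more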
TRAIL sens C8 = viability loss with TRAIL in NB7+C8 cells, primary screen, TRAIL sensitizer project, cell-based, ATPlite luminescence; inhibition (viability loss, TRAIL sensitization), % at 10 µM; 1% of 360,000 active;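 active = compounds causing at least 50% loss of cell viability in the single-dose screen, relative to plate controls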
HSP90 refold inh = HSP90 inhibitors, primary screen, cell lysate, luminescence; Heat shock protein HSP 90 (rabbit reticulocyte lysate; luciferase refolding); AID 1789, 2009; inhibition, % at 5.6 µM; 0.91% of 290,000 active; Rabbit reticulocyte lysate, luciferase refolding luminescence, 3 h;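 active = inhibition above the screen-wide mean plus 3 SD, computed separately per campaign, cut at about 16% in these data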;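 also: inhibitors lower the luminescence because luciferase stays unfolded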
FLuc stim CS = FLuc activators, initial screening, artefact control for FLuc-dependent activation tests, biochemical, ATPlite luminescence | Luciferin 4-monooxygenase (Photinus pyralis), P08659 | ATPlite luciferase biochemical, 10 min; 0 = ATP-free wells, 1 = DMSO control | activation factor at 10 µM | 200,000 tested, under 10 active;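 active = luciferase activation factor, scaled between plate controls, of at least 2 with compound at 10 µM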
Target sequence (P08659 whole entry, looked up): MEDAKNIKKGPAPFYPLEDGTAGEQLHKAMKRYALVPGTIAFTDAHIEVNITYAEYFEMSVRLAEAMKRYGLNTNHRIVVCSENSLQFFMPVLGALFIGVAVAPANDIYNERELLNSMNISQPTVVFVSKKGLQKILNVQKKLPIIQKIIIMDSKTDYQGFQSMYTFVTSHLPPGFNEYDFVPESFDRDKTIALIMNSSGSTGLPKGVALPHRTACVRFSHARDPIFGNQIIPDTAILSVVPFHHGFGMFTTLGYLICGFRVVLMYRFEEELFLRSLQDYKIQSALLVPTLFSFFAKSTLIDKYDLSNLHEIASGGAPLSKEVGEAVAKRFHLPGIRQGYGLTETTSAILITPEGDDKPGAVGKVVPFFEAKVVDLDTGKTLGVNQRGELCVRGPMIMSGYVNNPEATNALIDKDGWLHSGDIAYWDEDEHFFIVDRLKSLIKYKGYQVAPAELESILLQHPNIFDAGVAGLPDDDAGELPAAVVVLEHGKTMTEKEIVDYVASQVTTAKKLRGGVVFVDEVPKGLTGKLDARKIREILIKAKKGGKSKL
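Assay system: Luciferase/luciferin detection reagent, cell-free biochemical luciferase assay / Read-out: luciferase activation / Benchmarks: No-ATP low control, compound-free enzyme-plus-ATP high control / Medium: PBS buffer for ATP / Detection: luminescence measurement of luciferase light output / Schedule: 10 min at ambient temperature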
FLuc inh counter = firefly luciferase enzyme inhibitors, primary screen, artefact control for luciferase-based inhibitor screens, biochemical, luminescence, ATPLite. Luciferin 4-monooxygenase (Photinus pyralis), P08659. inhibition, % at 10 µM. 10 min. 1.5% of 200,000 active;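 active = inhibition above about 50% when tested at 10 µM, limit read from the data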
HSP90 confirm = HSP90 inhibitors, confirmation, cell lysate, luminescence; shares compounds with HSP90 refold inh; 64% of 2,300 active; rabbit reticulocyte lysate, luciferase refolding luminescence, 3 h; inhibition, % at 5.9 µM; AID 1846, 2009; in the data active = inhibition above about 18%
luciferase ctr = firefly luciferase inhibitors, HSP90 counter-screen, confirmation, artefact control for HSP90 inhibitor project, biochemical, luminescence, triplicate. shares compounds with HSP90 refold inh. 48% of 2,300 active. inhibition, % at 5.9 µM. AID 1847, 2009. purified native firefly luciferase;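 active = inhibition above the mean inhibition of all tested sample wells plus 3 SD, cut at about 10% in these data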
Each line names hits and unclear results; the compound was inactive in the other large screens (follow-up assays come after a bar, where shown).

CCCc1ccc(C(=O)O/N=C(\N)c2ccccn2)cc1	TRAIL sens C8 89, HSP90 refold inh 78 (no result: PPC-1+TRAIL kill, FLuc stim CS, FLuc inh counter) | HSP90 confirm 75 | luciferase ctr 89
Cc1ccc(-c2onc3ccc(C=O)cc23)cc1	HSP90 refold inh 49.8 | HSP90 confirm inactive | luciferase ctr inactive
CCCNC(=O)C1(C)CCN1C(=O)Cc1ccc(C(C)C)cc1 (centres undefined)	none (no result: PPC-1+TRAIL kill, HSP90 refold inh, FLuc stim CS, FLuc inh counter)
O=C(Nc1ccc(Cl)cc1)Nc1ccc2c(c1)OCO2	none (no result: PPC-1+TRAIL kill, FLuc stim CS, FLuc inh counter)
COc1ccc(-c2nc(NC(=O)c3ccco3)sc2C)cc1	none (no result: PPC-1+TRAIL kill, HSP90 refold inh, FLuc stim CS, FLuc inh counter)
COc1cccc(C(=O)O/N=C(\N)c2ccccn2)c1OC	HSP90 refold inh 53 (no result: PPC-1+TRAIL kill, FLuc stim CS, FLuc inh counter) | HSP90 confirm 64 | luciferase ctr 72
Cc1ccc2c(c1)Cc1nc3ccccc3nc1-2	TRAIL sens C8 58.9, HSP90 refold inh 26.8, FLuc inh counter 86.6 | HSP90 confirm 70.9 | luciferase ctr 62.6
CC1CCCC(N2CCN(S(=O)(=O)c3ccccc3)CC2)C1 (centres undefined)	none (no result: PPC-1+TRAIL kill, FLuc stim CS, FLuc inh counter)
N/C(Cc1cccc2ccccc12)=N\OC(=O)c1cccs1	none
O=C1NC(=O)/C(=C\c2ccc(OCc3cccc(C(=O)O)c3)c(Cl)c2)N1	HSP90 refold inh 31 | HSP90 confirm 45 | luciferase ctr 50
CCOC(=O)c1[nH]cc(-c2ccccc2)c1N1CCOCC1	HSP90 refold inh 18 | HSP90 confirm inactive | luciferase ctr inactive
COc1ccc(CNC(=O)CN2C(=O)NC3(CCCc4sccc43)C2=O)cc1OC (centres undefined)	none (no result: PPC-1+TRAIL kill, HSP90 refold inh, FLuc stim CS, FLuc inh counter)
CCCCNc1nccnc1-c1cccc(C=O)c1	none (no result: PPC-1+TRAIL kill, HSP90 refold inh, FLuc stim CS, FLuc inh counter)
Cc1cc2ccccc2n1CCNC(=O)c1cccs1	HSP90 refold inh 23.0 | HSP90 confirm 39.4 | luciferase ctr inactive
c1cncc(CN2CCN(c3cc(-c4cnc5ccccc5c4)nc4ccnn34)CC2)c1	none (no result: PPC-1+TRAIL kill, HSP90 refold inh, FLuc stim CS, FLuc inh counter)
COc1ccc(-c2noc(C3CCCN(C(=O)Nc4ccccc4F)C3)n2)cc1 (centres undefined)	HSP90 refold inh 27 | HSP90 confirm inactive | luciferase ctr inactive
CC1CCN(C(=O)N2c3ccccc3Sc3ccccc32)CC1	HSP90 refold inh 19.1 | HSP90 confirm inactive | luciferase ctr inactive
CC(C)(C)c1ccc(C(=O)Nc2cnccn2)cc1	TRAIL sens C8 74.8, HSP90 refold inh 17.5, FLuc inh counter 85.8 | HSP90 confirm 50.3 | luciferase ctr 37.4
COc1ccccc1OCC(=O)Nc1ccc(S(=O)(=O)N2CCCCCC2)cc1	none
COc1ccc(NC(=O)C2(C)Cc3c(-c4cccc(C(N)=O)c4)ccnc3O2)cc1OC (centres undefined)	none (no result: PPC-1+TRAIL kill, HSP90 refold inh, FLuc stim CS, FLuc inh counter)
O=C(O)/C(=C\c1ccc(-c2ccccc2[N+](=O)[O-])o1)c1ccccc1	HSP90 refold inh 34 (no result: PPC-1+TRAIL kill, FLuc stim CS, FLuc inh counter) | HSP90 confirm inactive | luciferase ctr inactive
CCCCN(C(=O)CC1CCCC1)c1c(N)n(Cc2ccccc2)c(=O)[nH]c1=O	none (no result: PPC-1+TRAIL kill, HSP90 refold inh, FLuc stim CS, FLuc inh counter)
Cc1cc(NC(=O)c2cccc(COc3ccc(Br)cc3)c2)no1	HSP90 refold inh 21.0 | HSP90 confirm 64.1 | luciferase ctr 52.6
CCCCNC1=CC(=O)C(=O)c2ccccc21	HSP90 refold inh 24 (no result: PPC-1+TRAIL kill) | HSP90 confirm 19 | luciferase ctr inactive
Cc1nnc(SCC(=O)Nc2ncc3c(n2)CC(c2ccccc2)CC3=O)s1 (centres undefined)	HSP90 refold inh 35.0 | HSP90 confirm inactive | luciferase ctr inactive
COc1ccccc1Nc1nc(-c2sc(NC(=O)c3cccc(Cl)c3)nc2C)cs1	HSP90 refold inh 66.0 (no result: TRAIL sens C8) | HSP90 confirm 60.9 | luciferase ctr inactive
COc1ccc(-c2csc3nc(C(C)(C)C)oc(=O)c23)cc1OC	none
CCN(CC)S(=O)(=O)c1cc(C(=O)OCC(=O)Nc2cccc(S(=O)(=O)N(C)C)c2)ccc1F	none
